Laboratory results taken from ChEMBL document CHEMBL1127497, “Studies on antiulcer drugs. 7. 2-Guanidino-4-pyridylthiazoles as histamine H2-receptor antagonists with potent gastroprotective effects against nonsteroidal antiinflammatory drug-induced injury” (J Med Chem, 1994).

Legend:
[1] = biological target: Histamine H2 receptor (Cavia porcellus) (UniProt P47747); assay: H2 receptor antagonistic activity against histamine stimulated chronotropic response in isolated guinea pig right atrium at 1x10E-6 g/mL.; format: functional, tissue-based; settings: Cardiac atrium
Sequence of Histamine H2 receptor (Cavia porcellus) (P47747 whole entry): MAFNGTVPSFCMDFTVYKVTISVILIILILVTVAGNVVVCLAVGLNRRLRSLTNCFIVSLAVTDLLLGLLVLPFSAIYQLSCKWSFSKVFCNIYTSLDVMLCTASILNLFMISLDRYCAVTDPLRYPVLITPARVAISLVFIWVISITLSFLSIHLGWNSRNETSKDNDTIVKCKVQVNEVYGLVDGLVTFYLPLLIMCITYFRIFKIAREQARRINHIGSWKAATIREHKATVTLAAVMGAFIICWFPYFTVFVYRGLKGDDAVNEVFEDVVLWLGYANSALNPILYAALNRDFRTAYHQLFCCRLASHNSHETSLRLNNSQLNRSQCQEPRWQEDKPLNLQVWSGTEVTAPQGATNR
How it was run: (§1)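 Guinea pig atrial strip under 0.3–0.6 g tension in Tyrode solution, 30 °C, gassed with 95% O2-5% CO2. Beating rate recorded. Histamine HCl 1 × 10-6 g/mL given; after washout, test compound added (single-concentration screen 1 × 10-6 g/mL) and histamine response compared before and 30 min after dosing. IC50 from three doses by probit analysis, three atria per dose.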

Rattus norvegicus [2] = assay: Inhibition of aspirin induced gastric lesions in rats after peroral dose of 32 mg/kg; format: functional; settings: Stomach, route oral
How it was run: (§2)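 Male SD rats (~200 g), fasted 24 h. Test compound given orally in 0.1% MC, then aspirin 200 mg/kg in 0.2 N HCl/0.1% MC (10 mL/kg) orally 30 min later. Rats killed 1 h after aspirin. Ulcer index is the summed lesion length (mm); % inhibition is relative to controls. Seven rats per group for screening; ED50 by probit from three doses, ten rats per dose.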

Rattus norvegicus [3] = assay: Inhibition of histamine stimulated gastric acid secretion in lumen perfused anaesthetized rats after 1 mg/kg intravenous dose; format: functional; settings: Stomach
How it was run: (§3)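 Male SD rats (~250 g), fasted 24 h, urethane 1.25 g/kg ip. Stomach lumen perfused with saline; perfusate titrated with 25 mM NaOH. Histamine infused iv at 3 mg/kg/h. At plateau, compound given iv at 1 mg/kg. Result expressed as maximal inhibition of acid output; n = 2.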

Canis familiaris [4] = assay: Evaluated against tetragastrin stimulated gastric acid secretion in conscious Hiedenhain-pouch dogs at a dose of 0.32 mg/kg, po; format: functional; settings: Canis lupus familiaris, Stomach
How it was run: (§4)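 Beagle Heidenhain-pouch dogs, 8–13 kg, oral dosing. Acid concentration titrated to pH 7 with 0.1 N NaOH; total acid output is volume × concentration. Change is relative to predosing output. ED50 by probit from three or four doses, three or four dogs per dose.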

Rattus norvegicus [5] = assay: Effective dose against aspirin induced gastric lesions in rats after peroral administration; format: functional; settings: Stomach, po; how it was run: as §2
Rattus norvegicus [6] = assay: Effect on gastric mucosal blood flow 15 minutes before dosing of HCl and aspirin after drug dosing at 100 mg/kg intragastrically; format: functional, Gastric mucosa; settings: route intragastric
How it was run: (§5)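 Male rats, five per group, test drug suspended in 0.1% MC given intragastrically. Aspirin 200 mg/kg in 0.2 N HCl/0.1% MC (0.2 mL) given ig 15 min later. […] Reported as mean ± SEM and % of initial.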

Rattus norvegicus [7] = assay: Effect on gastric mucosal blood flow at basal value which is 15 minutes before dosing of drugs at 100 mg/kg intragastrically; format: functional, Gastric mucosa; settings: route intragastric; how it was run: as §5
Rattus norvegicus [8] = assay: Effect on gastric mucosal blood flow 30 minutes after administration of HCl and aspirin after drug dosing at 100 mg/kg intragastrically; format: functional, Gastric mucosa; settings: route intragastric; how it was run: as §5
Rattus norvegicus [9] = assay: Evaluated for inhibition of basal gastric acid secretion on pyolus-ligated rats after intraduodenal administration; settings: Stomach, id
Rattus norvegicus [10] = assay: Evaluated against histamine stimulated gastric acid secretion in lumen perfused anaesthetized rats after 1 mg/kg intravenous dose; format: functional; settings: Stomach; how it was run: as §3
Canis familiaris [11] = assay: Evaluated against tetragastrin stimulated gastric acid secretion in conscious Hiedenhain-pouch dogs at a dose of 0.32 mg/Kg, po; format: functional; settings: Canis lupus familiaris, Stomach; how it was run: as §4
Rattus norvegicus [12] = assay: Effect on gastric mucosal blood flow 60 minutes after administration of HCl and aspirin after drug dosing at 100 mg/kg intragastrically; format: functional, Gastric mucosa; settings: route intragastric; how it was run: as §5
Histamine H2 receptor = Histamine H2 receptor (Cavia porcellus, UniProt P47747); assay: Compound was tested for H2 receptor antagonistic activity against histamine stimulated chronotropic response in isolated guinea pig right atrium; format: functional, tissue-based, Cardiac atrium; how it was run: as §1
Sequence of Histamine H2 receptor (P47747 whole entry): as above

Canis familiaris [13] = assay: Effective dose against tetragastrin stimulated gastric acid secretion in conscious Hiedenhain-pouch dogs after peroral administration; format: functional; settings: Canis lupus familiaris, Stomach, po; how it was run: as §4

| Structure (SMILES) | inhibition [1] [%] | inhibition in vivo at 32 mg/kg (Rattus norvegicus [2]) [%] | inhibition in vivo at 1 mg/kg (Rattus norvegicus [3]) [%] | also measured |
| --- | --- | --- | --- | --- |
| N=C(N)Nc1nc(-c2cccc(CNC(=O)C3CCCCC3)n2)cs1 | 23 | 62 | 23 |  |
| N=C(N)Nc1nc(-c2cccc(CNC(=O)CSCc3ccco3)n2)cs1 | 76 | 49 | 16 |  |
| CC(=O)NCc1cncc(-c2csc(N=C(N)N)n2)c1 | 22 | 42 | 10 |  |
| N=C(N)Nc1nc(-c2cccc(CNC(=O)C3CC3)n2)cs1 | 60 | 62 | 91 | inhibition in vivo at 0.32 mg/kg (Canis familiaris [4]): 48% |
| CC(=O)Nc1cccc(-c2csc(N=C(N)N)n2)n1 |  | 43 | 16 |  |
| N=C(N)Nc1nc(-c2ccc(CC(=N)NS(N)(=O)=O)o2)cs1 | 84 | 49 | 99 | inhibition in vivo at 0.32 mg/kg (Canis familiaris [4]): 92% |
| CCNC(=O)NCc1cccc(-c2csc(N=C(N)N)n2)n1 | 52 | 34 | 91 |  |
| CC(C)(C)C(=O)NCc1cccc(-c2csc(N=C(N)N)n2)n1 |  | 58 | 22 |  |
| CN/C(=C\[N+](=O)[O-])NCc1cccc(-c2csc(N=C(N)N)n2)n1 | -14 | -27 | 18 |  |
| N=C(N)Nc1nc(-c2cccc(CNC(=O)C3CCC(=O)CC3)n2)cs1 | 2 | 62 | 37 |  |
| N=C(N)Nc1nc(-c2cccc(CNC(=O)C3CCOC3)n2)cs1 (centres undefined) | 32 | 42 | 51 |  |
| CNC(=O)NCc1cccc(-c2csc(N=C(N)N)n2)n1 | 86 | 57 | 79 |  |
| CS(=O)(=O)NCc1cccc(-c2csc(N=C(N)N)n2)n1 | 50 | 60 | 46 |  |
| CCS(=O)(=O)N/C=N\Cc1cccc(-c2csc(N=C(N)N)n2)n1 | 4 | 1 | -18 |  |
| CCC(=O)NCc1cccc(-c2csc(N=C(N)N)n2)n1 | 72 | 70 | 81 | inhibition in vivo at 0.32 mg/kg (Canis familiaris [4]): 50% |
| CC(=O)NCCc1cccc(-c2csc(N=C(N)N)n2)n1 | 3 | 31 | 58 |  |
| CNC(=C[N+](=O)[O-])NCCSCc1ccc(CN(C)C)o1 [RANITIDINE] | 44 | 3 |  | ED50 (Rattus norvegicus [5]): > 100 mg/kg; Flow rate (Rattus norvegicus [6]): 82.3 ml min-1 100g-1; Flow rate (Rattus norvegicus [7]): 85.3 ml min-1 100g-1; Flow rate (Rattus norvegicus [8]): 53.4 ml min-1 100g-1; ED50 (Rattus norvegicus [9]): 30.5 mg/kg; inhibition in vivo at 1 mg/kg (Rattus norvegicus [10]): 72%; inhibition in vivo at 0.32 mg/kg (Canis familiaris [11]): 41%; Flow rate (Rattus norvegicus [12]): 55.4 ml min-1 100g-1; IC50 (Histamine H2 receptor): 3.4 µM; ED50 (Canis familiaris [13]): 0.3 mg/kg |
| N=C(N)Nc1nc(-c2cccc(CNC(=O)C3CCCO3)n2)cs1 (centres undefined) | 7 | 66 | 6 |  |
